Values without a mark were called inactive. Records with an inconclusive call do not appear. Calls of active or inactive are those of the source.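 How the source made its calls, unless noted: active means cell viability at or below a set limit in both duplicate runs, the limit being the all-compound median minus 4 SD (cut at about 23% in these data, passing the limit was not always enough); inconclusive means no clear call, values can overlap the other calls; inactive means the rest.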
Assays:
[1] = OD615 S. cerevisiae growth inhibition, permissive medium, pilot counter-assay, permissive growth control for S. cerevisiae lifespan shortening project (AID 705;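 active means growth inhibition above 25% in both replicates, a cutoff set 3 SD above the mean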); details: OD615, 24 h, at 10 µM, active compounds read high
Outline: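 Material: engineered DeaD yeast; Compound: one dose 10 µM, DMSO 0.25% final; Detection: absorbance (optical density) at 615 nm; Buffer or medium: permissive raffinose/galactose medium; Timing: 24 h exposure, 30 °C.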

[2] = Restrictive medium S. cerevisiae growth inhibition, OD615, pilot screen of yeast lifespan reduction project, restrictive growth control (AID 706;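 active means growth inhibition above a set limit, 3 SD over mean compound inhibition, in both replicates, cut at about 43% in these data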;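 further: modified DeaD lifespan yeast strain shifted to restrictive glucose medium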); details: OD615, 48 h, at 10 µM, active compounds read high
Outline: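 Buffer or medium: restrictive glucose medium (CSMM-D); test system: modified S. cerevisiae; doses: single dose of 10 µM compound final, 0.25% DMSO; schedule: 48 h compound exposure at 30 °C; detection: absorbance (optical density) measured at 615 nm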

[3] = viability gain of MRP-1-high H69AR cells under doxorubicin, pilot screen, MRP-1 activator project, CellTiter-Glo, duplicate (AID 807;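 active means viability increase at or above a cutoff of the median across tested compounds plus 3 SD, cut at about 8.5% in these data, passing the limit was not always enough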;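 further: compound pretreatment 18-22 h then 72 h combined with doxorubicin; 0% = doxorubicin alone and 100% = vehicle without doxorubicin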); details: H69AR viability with doxorubicin, CellTiter-Glo luminescence; at 10 µM; active compounds read high
[4] = growth suppression of beta-catenin knockout HCT116, pilot screen, human colon tumor cells (AID 823); details: CellTiter-Glo, 60 h, at 10 µM, active compounds read low;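 further: 0% = wells killed by 20 µM Hyamine and 100% = untreated DMSO cell wells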
[5] = growth suppression of PTEN-deleted HCT116, pilot screen, cell-based, HCT116 clonal line, CellTiter-Glo (AID 824;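 active means viability at or below 27.92% in each of two runs, the all-compound median minus 4 SD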;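 further: 0% = 20 µM Hyamine control and 100% = vehicle cell control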); details: 60 h, at 10 µM, active compounds read low
[6] = inhibitors of the yeast RAM network, pilot screen, dse1pr::URA3 reporter, 5-FOA selection (AID 869;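 active means inhibition over a set limit, the all-compound mean plus 3 SD, in both replicate runs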;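 further: 0% = DMSO wells with no growth and 100% = 10 µM 1-NA-PP1 with full growth; RAM network block rescues cells from 5-FOA so hits raise OD615 growth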); details: S. cerevisiae dse1pr::URA3 5-FOA growth, OD615, 2 d; at 10 µM; active compounds read high; strain carries analog-sensitive mutant Cbk1 kinase
[7] = RAM signaling pathway blockade in yeast – S. cerevisiae, Pdr1DBD-CYC8 efflux-inhibited sensitized strain, primary screen (AID 1298;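 active means RAM network inhibition above 8.4% in each of two replicates, 3 SD over the compound average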;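 further: 0% = DMSO untreated cells without growth and 100% = 10 µM 1-NA-PP1 full growth; higher means more yeast growth rescued from 5-FOA killing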); details: S. cerevisiae cbk1-as DSE1-URA3 strain, 5-FOA growth OD615, 2 d; at 50 µM; active compounds read high

Row | Structure (SMILES) | growth inhibition [1] [%] | growth inhibition [2] [%] | viability increase [3] [%] | viability [4] | viability [5] | inhibition [6] [%] | RAM network inhibition [7] [%]
1 | CCOC(=O)CSC(CC)C(=O)Nc1nnc(C(C)C)s1 (stereo unspecified) | 5.7 | 9.58 | -1.46 | 94.6% | 94.7% | 1 | 9.23
2 | CC(NC(=O)C1CCC1)c1ccc2c(c1)OCO2 (stereo unspecified) | -10 | -5.42 | -2.08 | 97.5% | 91.7% | 1.67 | 0.83
3 | Cn1c(=O)oc2cc(S(=O)(=O)N3CCCC(C(=O)N4CCc5ccccc5C4)C3)ccc21 (stereo unspecified) | 1.16 | -8.79 | -2.62 | 87.8% | 84.9% | 1.8 | -0.89
4 | Cc1cc(C)cc(OCCCCCNCCO)c1 | -8.19 | -14.7 | -3.03 | 87.6% | 86.5% | 2.79 | 2.47
5 | CCOC(=O)c1ccc(N2C(=O)C3CC=C(C)CC3C2=O)cc1 (stereo unspecified) | -9.14 | -14.8 | -0.33 | 97.1% | 91.8% | 1.07 | 1.75
6 | CCCCOC(=O)Nc1ccccc1C(N)=O | -16.1 | -13 | 0.35 | 95.3% | 102% | 1.07 | 1.72
7 | CC1CCN(C(=O)CSc2nnc(Cn3c(=O)sc4ccccc43)n2C)CC1 | -3.65 | -5 | -0.3 | 121% | 112% | 0.075 | 3.13
8 | COc1ccccc1-n1c(=O)[nH]c2c(C(N)=O)nc(C3CCCCC3)nc21 | -7.19 | -5.21 | -3.33 | 94.7% | 77.5% | 1.55 | 2.69
9 | CCOc1ccccc1NC(=O)C1CCN(S(=O)(=O)c2cccc3cccnc23)CC1 | 1.06 | -4.09 | -3.97 | 85.2% | 80.9% | 1.24 | 1.72
10 | CC(C)=C1SC(N2CCN(Cc3ccccc3)CC2)=NC1=O | -6.78 | -0.855 | -2.86 | 94.9% | 97.5% | 0.52 | 4.6
11 | CCOc1ccc(N(CC(=O)NCCCOC)S(C)(=O)=O)cc1 | 4.66 | 3.23 | -2.35 | 98.9% | 101% | 0.95 | 2.73
12 | CCCCOC(=O)Cc1c(O)c2ccccc2[nH]c1=O | 10.9 | 12.5 | -1.82 | 102% | 93.2% | 1.82 | -0.98
13 | Cc1c(C(=O)OC2CCCC2)[nH]c2c1C(=O)CC(c1ccco1)C2 (stereo unspecified) | -6.06 | -12.3 | -5.41 | 15.4% (active) | 17.7% (active) | 1.86 | 0.11
14 | COc1cccc(-c2nc3cc(C)ccc3o2)c1 | -5.93 | 0.415 | -4.74 | 87.2% | 75.4% | 1.08 | 4.09
15 | O=C(CC1Oc2ccccc2NC1=O)NCCc1ccccc1 (stereo unspecified) | -0.525 | 0.925 | 0.98 | 107% | 105% | 2.94 | 9.58
16 | CCCCn1c(=NC(=O)c2cccnc2)c(C(=O)OCC)cc2c(=O)n3ccccc3nc21 | -19.8 | -15 | -4.72 | 84.2% | 88.1% | 0.685 | 7.68
17 | CCCN1CCN(CCCNC(=O)Cn2cc3c(n2)CCCC3)CC1 | -3.77 | -2.67 | -0.96 | 101% | 91% | 0.27 | 3.05

Row | Structure (SMILES) | growth inhibition [1] [%] | growth inhibition [2] [%] | viability increase [3] [%] | viability [4] | viability [5] | inhibition [6] [%] | RAM network inhibition [7] [%]
18 | Cc1cc(=O)[nH]c(SCC(=O)NCCOc2ccccc2)n1 | -2.17 | -1.72 | -0.09 | 102% | 98.8% | 1.02 | 1.13
19 | O=C1NC(=O)C(CC(=O)N(Cc2ccco2)C2(C(=O)NC3CCCCC3)CCCCC2)N1 (stereo unspecified) | -7.57 | -7.79 | -2.17 | 104% | 93.4% | -0.005 | 2.23
20 | COc1ccc(NC(=O)c2cnn3c(C(F)(F)F)cc(-c4ccco4)nc23)cc1OC | -11.5 | -12.4 | -0.73 | 96.5% | 93% | 1.89 | 2.09
21 | CCOc1ccc(NC(=O)c2cnc3scc(C)n3c2=O)cc1 | -17.7 | 3.42 | -1.16 | 101% | 98.9% | 2.76 | 8.45
22 | CCCN1CCC(N(C)CCc2ccc(OC)c(OC)c2)CC1 | -7.87 | -16.1 | -0.93 | 88.4% | 94.5% | 0.465 | 2.37
23 | COc1ccc(-n2c(C)nc3c(cnn3-c3ccc(C)c(C)c3)c2=O)cc1 | -13.7 | 8.51 | 2.3 | 86% | 79% | 2.09 | 5.89
24 | Clc1ccc2nc3ccccn3c2c1 | -6.63 | -5.02 | -4.02 | 109% | 106% | 1.56 | 2.48
25 | COc1ccc(N(CC(=O)N2CCc3ccccc3C2)S(=O)(=O)c2c(C)[nH]c(=O)[nH]c2=O)cc1 | -5.04 | -13 | -1.83 | 110% | 99.5% | 2.77 | 3.41
26 | CCNc1nnc(-c2ccccc2OC)s1 | -2.37 | 3.71 | -0.41 | 96% | 103% | -0.485 | 5.21
27 | CC(=O)OC1c2c(ccc3ccc(=O)oc23)OC(C)(C)C1OC(=O)CC(C)C (stereo unspecified) | -18.4 | -10 | 1.31 | 84.7% | 80.8% | 1.1 | 10
28 | Cc1cc(N2CCCC2)n2nc(C)nc2n1 | -10.1 | -17.2 | -0.52 | 102% | 101% | 1.88 | 1.98
29 | Cc1cc(=S)n(-c2ccccc2)n1C | 1.78 | 7.75 | -0.34 | 102% | 95.4% | 1.21 | 0.45
30 | COc1ccc(N(CC(=O)NC2CCCCCCC2)S(=O)(=O)c2c(C)nn(C)c2C)cc1 | -20.7 | -13.6 | -2.87 | 89.2% | 87.5% | 1.31 | 0.05
31 | Cc1ccc(C)c(Cn2c(CN(C)Cc3ccccc3)nc3c2c(=O)n(C)c(=O)n3C)c1 | -0.27 | -21.5 | -6.57 | 71.7% | 61.5% | 2.2 | 2.51
32 | CCOC(=O)Nc1ccc2c(c1)N(C(=O)N(C)C)c1ccccc1CC2 | -8.91 | -0.49 | -1.82 | 96.8% | 96% | -0.31 | 2.67
33 | CCOC(=O)N1CCC(NC(=O)c2cc3ccccn3n2)CC1 | 1.83 | 1.79 | 0.34 | 97.5% | 101% | 1.8 | 0.26
